Measured values: ChEMBL document CHEMBL2086300, “Synthesis and biological evaluation of imidazo[4,5-b]pyridine and 4-heteroaryl-pyrimidine derivatives as anti-cancer agents” (Eur J Med Chem, 2012)
The source made the active and inactive calls. The calls are words filed in the database; no cut-off is given here.

What was measured:
[1] = tested on: HCT-116; test: Antiproliferative activity against human HCT116 cells after 72 hrs by MTT assay; format: functional; conditions: HCT-116, 72 h
Outline: (§1)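 HCT-116 and MCF-7 cells kept in RPMI-1640 plus 10% FBS. Cells exposed to compound for 72 h and read by MTT. GI50 obtained by non-linear regression.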

[2] = tested on: MCF7; test: Antiproliferative activity against human MCF7 cells after 72 hrs by MTT assay; format: functional; conditions: MCF7, 72 h; outline: as §1
[3] = target: Cyclin-dependent kinase 1/cyclin B1 (Homo sapiens, UniProt P06493); test: Inhibition of CDK1/cyclin B by radiometric assay; format: protein-complex assay
Outline: (§2)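 Radiometric kinase assay run as an outsourced profiling service. IC50 taken from 10-point dose-response curves. Apparent Ki calculated from IC50 and the kinase-specific Km(ATP). Data are means of two replicates.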

[4] = target: Cyclin-dependent kinase 7/ cyclin H (Homo sapiens, UniProt P50613); test: Inhibition of CDK7/cyclin-H by radiometric assay; format: protein-complex assay; outline: as §2
[5] = target: CDK9/cyclin T1 (Homo sapiens, UniProt P50750); test: Inhibition of CDK9/cyclin-T1 by radiometric assay; format: protein-complex assay; outline: as §2
[6] = Selectivity ratio of Ki for CDK1/cyclin B to Ki for CDK9/cyclin-T1
Outline: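 Ratio of apparent Ki values for CDK1/cyclin B and CDK9/cyclin-T1. Each Ki comes from a radiometric assay, converted from 10-point-curve IC50 using Km(ATP), mean of two replicates.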

[7] = tested on: HCT-116; test: Cell cycle arrest in human HCT116 cells at 5 times GI50 after 24 hrs by propidium iodide staining based flow cytometry; format: functional
Outline: (§3)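 HCT-116 cells treated for 24 h at GI50, 5 × GI50 or 10 × GI50 multiples. Cells fixed and stained with propidium iodide, then DNA content read by flow cytometry. Pre-G1 fraction taken as the dead-cell population.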

[8] = tested on: HCT-116; test: Cell cycle arrest in human HCT116 cells assessed as accumulation at pre-G1 phase at 10 times GI50 after 24 hrs by propidium iodide staining based flow cytometry; format: functional; outline: as §3
[9] = target: CDK9/cyclin T1 (Homo sapiens) (UniProt O60563+P50750); test: Inhibition of CDK9/cyclin-T1 in human HCT116 cells assessed as RNAPII CTD phosphorylation at Ser-2 at 5 to 50 uM after 24 hrs by Western blotting analysis; format: cell-based; conditions: HCT-116
Outline: (§4)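 HCT-116 cells cultured with 5, 25 or 50 µM for 24 h. Lysates analysed by western blot, with β-actin as internal control.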

[10] = target: Cyclin-dependent kinase 7/ cyclin H (Homo sapiens) (UniProt P51946+P50613); test: Inhibition of CDK7/cyclin-H in human HCT116 cells assessed as RNAPII CTD phosphorylation at Ser-5 at 5 to 50 uM after 24 hrs by Western blotting analysis; format: cell-based; conditions: HCT-116; outline: as §4
[11] = tested on: HCT-116; test: Induction of apoptosis in human HCT116 cells assessed as increase of caspase-3/7 activity at GI50 after 24 hrs; format: functional, cell-based
[12] = tested on: HCT-116; test: Induction of apoptosis in human HCT116 cells assessed as increase of caspase-3/7 activity at 5 to 10 times GI50 after 24 hrs; format: functional, cell-based
[13] = tested on: HCT-116; test: Cell cycle arrest in human HCT116 cells at GI50 after 24 hrs by propidium iodide staining based flow cytometry; format: functional; outline: as §3
[14] = tested on: HCT-116; test: Induction of apoptosis in human HCT116 cells assessed as down-regulation of Mcl-1 level at 5 to 50 uM after 24 hrs Western blot analysis; format: functional, cell-based; outline: as §4
[15] = tested on: HCT-116; test: Induction of apoptosis in human HCT116 cells assessed as induction of PARP cleavage at 5 to 50 uM after 24 hrs Western blot analysis; format: functional, cell-based; outline: as §4

Chain of Cyclin-dependent kinase 7/ cyclin H (P51946 whole entry): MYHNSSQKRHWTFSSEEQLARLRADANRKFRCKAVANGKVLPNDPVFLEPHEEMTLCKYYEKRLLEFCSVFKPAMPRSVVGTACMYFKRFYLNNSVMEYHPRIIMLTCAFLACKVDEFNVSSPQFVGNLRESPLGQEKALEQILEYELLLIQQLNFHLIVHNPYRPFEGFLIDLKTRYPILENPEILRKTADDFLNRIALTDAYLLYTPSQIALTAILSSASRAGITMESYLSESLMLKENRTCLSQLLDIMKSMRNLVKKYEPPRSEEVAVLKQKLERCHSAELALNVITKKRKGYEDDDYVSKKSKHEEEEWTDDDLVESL
Chain of Cyclin-dependent kinase 7/ cyclin H (P50613 whole entry): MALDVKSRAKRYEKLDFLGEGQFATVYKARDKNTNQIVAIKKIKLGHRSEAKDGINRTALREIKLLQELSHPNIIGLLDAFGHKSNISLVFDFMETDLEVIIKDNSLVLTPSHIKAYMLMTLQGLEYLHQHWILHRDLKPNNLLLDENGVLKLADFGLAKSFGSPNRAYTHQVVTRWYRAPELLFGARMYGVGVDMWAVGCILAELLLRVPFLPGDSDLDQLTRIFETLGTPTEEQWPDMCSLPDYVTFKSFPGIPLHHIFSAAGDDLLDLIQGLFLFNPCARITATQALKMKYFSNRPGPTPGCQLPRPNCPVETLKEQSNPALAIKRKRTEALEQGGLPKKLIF
Chain of CDK9/cyclin T1 (O60563 whole entry): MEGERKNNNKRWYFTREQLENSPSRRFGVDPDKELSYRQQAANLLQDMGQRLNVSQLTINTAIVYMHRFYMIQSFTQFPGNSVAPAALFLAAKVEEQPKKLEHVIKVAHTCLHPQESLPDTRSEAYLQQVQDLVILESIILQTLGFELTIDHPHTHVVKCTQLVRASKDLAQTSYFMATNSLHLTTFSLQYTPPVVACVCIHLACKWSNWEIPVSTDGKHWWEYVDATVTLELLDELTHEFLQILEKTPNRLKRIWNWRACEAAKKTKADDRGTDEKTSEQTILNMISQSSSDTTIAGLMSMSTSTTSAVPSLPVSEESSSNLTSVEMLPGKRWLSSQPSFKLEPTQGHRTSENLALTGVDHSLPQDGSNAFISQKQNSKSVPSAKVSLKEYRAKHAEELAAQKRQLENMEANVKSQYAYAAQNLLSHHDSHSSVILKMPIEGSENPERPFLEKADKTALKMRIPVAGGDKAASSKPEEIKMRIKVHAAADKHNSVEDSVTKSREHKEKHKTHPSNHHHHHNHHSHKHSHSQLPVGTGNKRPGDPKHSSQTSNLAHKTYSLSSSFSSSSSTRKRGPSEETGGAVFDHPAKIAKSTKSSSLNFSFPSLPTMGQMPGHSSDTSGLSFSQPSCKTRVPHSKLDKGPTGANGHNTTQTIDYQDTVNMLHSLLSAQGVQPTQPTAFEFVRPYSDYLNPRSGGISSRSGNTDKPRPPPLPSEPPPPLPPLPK
Chain of CDK9/cyclin T1 (P50750 whole entry): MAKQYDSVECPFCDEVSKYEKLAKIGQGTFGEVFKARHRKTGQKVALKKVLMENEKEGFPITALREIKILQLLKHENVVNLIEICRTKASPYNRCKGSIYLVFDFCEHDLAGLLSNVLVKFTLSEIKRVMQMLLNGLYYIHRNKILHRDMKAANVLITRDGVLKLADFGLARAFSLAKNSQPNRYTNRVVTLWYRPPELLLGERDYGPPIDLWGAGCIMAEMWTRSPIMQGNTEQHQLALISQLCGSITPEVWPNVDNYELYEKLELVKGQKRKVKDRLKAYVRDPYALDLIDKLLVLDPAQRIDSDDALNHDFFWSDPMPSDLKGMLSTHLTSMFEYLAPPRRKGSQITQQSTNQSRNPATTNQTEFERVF
Chain of Cyclin-dependent kinase 1/cyclin B1 (P06493 whole entry): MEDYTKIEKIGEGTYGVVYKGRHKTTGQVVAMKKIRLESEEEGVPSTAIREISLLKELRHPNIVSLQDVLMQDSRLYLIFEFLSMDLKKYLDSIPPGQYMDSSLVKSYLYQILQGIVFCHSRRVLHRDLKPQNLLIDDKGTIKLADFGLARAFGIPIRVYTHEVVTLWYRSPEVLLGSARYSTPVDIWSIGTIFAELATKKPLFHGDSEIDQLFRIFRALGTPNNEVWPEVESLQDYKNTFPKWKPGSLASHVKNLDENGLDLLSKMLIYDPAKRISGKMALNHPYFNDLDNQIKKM
Chain of Cyclin-dependent kinase 1/cyclin B1 (P14635 whole entry, further chain): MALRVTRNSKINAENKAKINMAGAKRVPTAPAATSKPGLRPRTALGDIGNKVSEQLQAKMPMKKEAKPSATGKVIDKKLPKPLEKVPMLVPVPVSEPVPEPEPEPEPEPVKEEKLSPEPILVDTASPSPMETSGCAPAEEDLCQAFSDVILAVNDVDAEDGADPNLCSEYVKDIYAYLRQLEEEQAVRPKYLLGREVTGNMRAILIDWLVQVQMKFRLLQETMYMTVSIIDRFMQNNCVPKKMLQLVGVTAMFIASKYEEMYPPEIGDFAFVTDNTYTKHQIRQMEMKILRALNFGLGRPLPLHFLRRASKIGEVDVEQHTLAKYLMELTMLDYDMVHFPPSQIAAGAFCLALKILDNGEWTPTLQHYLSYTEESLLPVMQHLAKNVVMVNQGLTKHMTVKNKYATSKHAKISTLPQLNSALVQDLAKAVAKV

CCn1nc(-c2ccnc(Nc3cccc(O)c3)n2)c2ccccc21
GI50 [1]: 36.6 µM | GI50 [2]: 33.5 µM

Cn1nc(-c2ccnc(Nc3cccc(O)c3)n2)c2ccccc21
GI50 [1]: 17.2 µM | GI50 [2]: 28.2 µM

CCn1nc(-c2ccnc(Nc3cccc(S(N)(=O)=O)c3)n2)c2ccccc21
Ki [3]: 0.471 µM | GI50 [1]: 9.01 µM | GI50 [2]: 7.26 µM | Ki [4]: > 5 µM | Ki [5]: 0.154 µM

Cn1nc(-c2ccnc(Nc3cccc([N+](=O)[O-])c3)n2)c2ccccc21
GI50 [1]: 0.49 µM | GI50 [2]: 0.58 µM

NS(=O)(=O)c1ccc(Nc2nccc(-c3nn(Cc4cccnc4)c4ccccc34)n2)cc1
Ki [3]: 0.287 µM | GI50 [1]: 5.13 µM | GI50 [2]: 2.63 µM | Ki [4]: > 5 µM | Ki [5]: 0.207 µM

NS(=O)(=O)c1cccc(Nc2nccc(-c3nn(Cc4cccnc4)c4ccccc34)n2)c1
Ki [3]: 4.53 µM | GI50 [1]: 8.28 µM | GI50 [2]: 5.27 µM | Ki [4]: > 5 µM | Ki [5]: 0.314 µM | Ratio Ki [6]: 14

CCc1nn(-c2ccnc(Nc3ccc(S(N)(=O)=O)cc3)n2)c2ncccc12
GI50 [1]: 6.34 µM | GI50 [2]: 0.88 µM

Cn1nc(-c2ccnc(Nc3ccc([N+](=O)[O-])cc3)n2)c2ccccc21
GI50 [1]: 8.22 µM | GI50 [2]: 11.8 µM

Oc1ccc(Nc2nc3ncccc3n2Cc2ccccc2)cc1
GI50 [1]: 72.6 µM | GI50 [2]: 52.5 µM

COc1ccc(Nc2nc3ncccc3n2Cc2ccccc2)cc1
GI50 [1]: 87.3 µM | GI50 [2]: 59.1 µM

Cc1cccc(Nc2nccc(-c3nn(C)c4ccccc34)n2)c1
GI50 [1]: 9.42 µM | GI50 [2]: 9.15 µM

NS(=O)(=O)c1ccc(Nc2nccc(-n3ncc4cccnc43)n2)cc1
GI50 [1]: 8.04 µM | GI50 [2]: 7.02 µM

CCCn1nc(-c2ccnc(Nc3cccc(S(N)(=O)=O)c3)n2)c2ccccc21
Ki [3]: 0.945 µM | GI50 [1]: 7.95 µM | GI50 [2]: 4.26 µM | Ki [4]: > 5 µM | Ki [5]: 0.285 µM

Brc1cccc(Nc2nc3ncccc3n2Cc2ccccc2)c1
GI50 [1]: 77.7 µM | GI50 [2]: 78.7 µM

Clc1cccc(Nc2nc3ncccc3n2Cc2ccccc2)c1
GI50 [1]: 36.3 µM | GI50 [2]: 43.5 µM

NS(=O)(=O)c1ccc(Nc2nccc(-n3ncc4ccccc43)n2)cc1
Ki [3]: 0.028 µM | GI50 [1]: 0.59 µM | GI50 [2]: 1.87 µM | Ki [4]: 0.328 µM | Ki [5]: 0.091 µM

Cc1nn(-c2ccnc(Nc3ccc(S(N)(=O)=O)cc3)n2)c2ncccc12
GI50 [1]: 8.84 µM | GI50 [2]: 8.64 µM

c1ccc(Cn2c(Nc3ccccc3)nc3cccnc32)cc1
GI50 [1]: 60.2 µM | GI50 [2]: 51.8 µM

Cc1nn(-c2ccnc(Nc3cccc(S(N)(=O)=O)c3)n2)c2ncccc12
GI50 [1]: 24.8 µM | GI50 [2]: 19.9 µM

c1ccc(Cn2c(Nc3ccccc3)nc3ncccc32)cc1
GI50 [1]: 64.7 µM | GI50 [2]: 52.5 µM

CCn1nc(-c2ccnc(Nc3cccc([N+](=O)[O-])c3)n2)c2ccccc21
GI50 [1]: 2.82 µM | GI50 [2]: 2.31 µM

Cn1nc(-c2ccnc(Nc3ccc(S(N)(=O)=O)cc3)n2)c2ccccc21
Ki [3]: 0.096 µM | GI50 [1]: 2.28 µM | GI50 [2]: 0.94 µM | Ki [4]: > 5 µM | Ki [5]: 0.14 µM

Cc1ccc(Nc2nccc(-c3nn(C)c4ccccc34)n2)cc1
GI50 [1]: 8.64 µM | GI50 [2]: 6.1 µM

Cn1nc(-c2ccnc(Nc3ccc(O)cc3)n2)c2ccccc21
GI50 [1]: 8.43 µM | GI50 [2]: 8.91 µM

Cn1nc(-c2ccnc(Nc3cccc(Cl)c3)n2)c2ccccc21
GI50 [1]: 6.4 µM | GI50 [2]: 5.97 µM

CCn1nc(-c2ccnc(Nc3ccc(S(N)(=O)=O)cc3)n2)c2ccccc21
Ki [3]: 0.055 µM | GI50 [1]: 2.05 µM | GI50 [2]: 2.28 µM | Ki [4]: > 5 µM | Ki [5]: 0.253 µM

O=[N+]([O-])c1cccc(Nc2nc3ncccc3n2Cc2ccccc2)c1
GI50 [1]: 41.7 µM | GI50 [2]: 24.2 µM

NS(=O)(=O)c1cccc(Nc2nccc(-n3ncc4cccnc43)n2)c1
GI50 [1]: 14.6 µM | GI50 [2]: 6.93 µM

Cc1ccc(Nc2nc3ncccc3n2Cc2ccccc2)cc1[N+](=O)[O-]
GI50 [1]: 40.4 µM | GI50 [2]: 27.8 µM

CCCn1nc(-c2ccnc(Nc3ccc(O)cc3)n2)c2ccccc21
GI50 [1]: 5.45 µM | GI50 [2]: 3.34 µM

CCc1nn(-c2ccnc(Nc3cccc(S(N)(=O)=O)c3)n2)c2ncccc12
GI50 [1]: 65.1 µM | GI50 [2]: 73.2 µM

CCn1nc(-c2ccnc(Nc3ccc([N+](=O)[O-])cc3)n2)c2ccccc21
GI50 [1]: 4.06 µM | GI50 [2]: 24 µM

NS(=O)(=O)c1cccc(Nc2nccc(-n3ncc4ccccc43)n2)c1
Ki [3]: 0.053 µM | GI50 [1]: 0.75 µM | GI50 [2]: 5.56 µM | Ki [4]: > 5 µM | Ki [5]: 0.017 µM | Activity [7]: inactive | Activity [8]: Active | inhibition [9]: Active | inhibition [10]: inactive | Activity [11]: Active | Activity [12]: Active | Activity [13]: inactive | Activity [14]: Active | Activity [15]: Active

Cn1nc(-c2ccnc(Nc3ccc(Cl)cc3)n2)c2ccccc21
GI50 [1]: 8.73 µM | GI50 [2]: 7.83 µM

CCn1nc(-c2ccnc(Nc3ccc(O)cc3)n2)c2ccccc21
GI50 [1]: 5.29 µM | GI50 [2]: 5.78 µM

CCCn1nc(-c2ccnc(Nc3ccc(S(N)(=O)=O)cc3)n2)c2ccccc21
Ki [3]: 0.127 µM | GI50 [1]: 6.74 µM | GI50 [2]: 0.59 µM | Ki [4]: > 5 µM | Ki [5]: 0.176 µM

Clc1ccc(Nc2nc3ncccc3n2Cc2ccccc2)cc1
GI50 [1]: 59.5 µM | GI50 [2]: 48 µM

Cn1nc(-c2ccnc(Nc3cccc(S(N)(=O)=O)c3)n2)c2ccccc21
Ki [3]: 0.061 µM | GI50 [1]: 1.98 µM | GI50 [2]: 2.27 µM | Ki [4]: > 5 µM | Ki [5]: 0.098 µM
